These results are taken from ChEMBL document CHEMBL4414649, “Microbial Transformation of Cycloastragenol and Astragenol by Endophytic Fungi Isolated from Astragalus Species” (J Nat Prod, 2019).

The target of experiment [1] is Telomerase reverse transcriptase (Homo sapiens) (UniProt O14746). As to the kind of experiment: Activation of telomerase activity in human neonatal primary epidermal keratinocytes assessed as fold change at 0.1 to 30 nM after 24 hrs by PCR-based TRAP assay relative to untreated control. The essentials:
(§1)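 HEKn cells from ATCC, grown in dermal basal cell medium with keratinocyte growth supplements. Seeded, medium refreshed next day, then treated 24 h the following day (0.1–30 nM; DMSO control). 2 × 10^5 harvested cells lysed on ice 30 min, lysate spun 16000g 20 min. Telomerase measured by TRAP PCR-ELISA, absorbance at 450 nm (reference ~690 nm). Fold activation versus DMSO-treated cells.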

Experiment [2] shares this target. As to the kind of experiment: Activation of telomerase activity in human neonatal primary epidermal keratinocytes assessed as fold change at 0.1 nM after 24 hrs by PCR-based TRAP assay relative to untreated control. The essentials: as §1
For experiment [3] the target is unchanged. Kind of experiment: Activation of telomerase activity in human neonatal primary epidermal keratinocytes assessed as fold change at 0.5 nM after 24 hrs by PCR-based TRAP assay relative to untreated control. The essentials: as §1
Experiment [4] has the same target. Kind of experiment: Activation of telomerase activity in human neonatal primary epidermal keratinocytes assessed as fold change at 2 nM after 24 hrs by PCR-based TRAP assay relative to untreated control. The essentials:
as §1

Chain of Telomerase reverse transcriptase (Homo sapiens) (O14746 whole entry): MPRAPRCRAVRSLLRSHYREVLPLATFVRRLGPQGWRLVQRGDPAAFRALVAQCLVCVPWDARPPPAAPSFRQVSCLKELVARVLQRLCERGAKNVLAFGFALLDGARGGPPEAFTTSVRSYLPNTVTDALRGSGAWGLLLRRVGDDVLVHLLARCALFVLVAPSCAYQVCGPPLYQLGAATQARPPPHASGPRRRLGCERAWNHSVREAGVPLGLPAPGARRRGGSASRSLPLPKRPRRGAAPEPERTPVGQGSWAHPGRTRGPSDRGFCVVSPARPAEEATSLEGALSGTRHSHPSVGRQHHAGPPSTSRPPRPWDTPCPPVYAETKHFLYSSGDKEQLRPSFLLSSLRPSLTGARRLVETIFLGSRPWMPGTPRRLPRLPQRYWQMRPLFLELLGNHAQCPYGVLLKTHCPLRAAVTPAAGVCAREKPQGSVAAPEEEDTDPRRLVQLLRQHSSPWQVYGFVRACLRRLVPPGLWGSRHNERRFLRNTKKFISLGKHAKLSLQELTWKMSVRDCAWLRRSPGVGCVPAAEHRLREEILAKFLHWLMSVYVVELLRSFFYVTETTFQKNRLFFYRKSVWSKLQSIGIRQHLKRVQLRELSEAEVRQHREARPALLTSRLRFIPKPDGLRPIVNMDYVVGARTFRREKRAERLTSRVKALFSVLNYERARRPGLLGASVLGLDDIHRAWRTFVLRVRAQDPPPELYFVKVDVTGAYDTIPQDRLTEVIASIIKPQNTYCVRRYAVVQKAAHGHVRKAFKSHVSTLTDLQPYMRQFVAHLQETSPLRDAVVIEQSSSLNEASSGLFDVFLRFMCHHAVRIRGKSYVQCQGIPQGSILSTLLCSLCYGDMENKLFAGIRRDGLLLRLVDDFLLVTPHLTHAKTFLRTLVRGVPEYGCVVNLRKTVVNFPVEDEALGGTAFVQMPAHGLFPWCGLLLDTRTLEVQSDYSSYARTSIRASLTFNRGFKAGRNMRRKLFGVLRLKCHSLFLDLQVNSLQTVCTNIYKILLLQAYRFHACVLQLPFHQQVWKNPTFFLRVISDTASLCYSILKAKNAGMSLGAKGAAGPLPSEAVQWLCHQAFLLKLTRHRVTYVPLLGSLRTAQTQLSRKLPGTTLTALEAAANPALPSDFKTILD

As for `CC(C)(O)[C@@H]1CC[C@](C)([C@H]2[C@@H](O)C[C@@]3(C)[C@@H]4C[C@H](O)[C@H]5C(C)(C)C(=O)CC[C@@]56C[C@@]46[C@@H](O)C[C@]23C)O1`, the fold change (FC) in experiment [1] lay within 1.5 to 5.2.
`CC(C)(O)[C@@H]1CC[C@](C)([C@H]2[C@@H](O)C[C@@]3(CO)[C@@H]4C[C@H](O)[C@H]5C(C)(C)C(=O)CC[C@@]56C[C@@]46CC[C@]23C)O1`: the fold change (FC) in experiment [1] was 1.5 to 5.2; in experiment [2], 3.5.
On to `CC(C)(O)[C@@H]1CC[C@](C)([C@H]2[C@@H](O)C[C@@]3(C)[C@@H]4C[C@H](O)[C@H]5C(C)(C)[C@@H](O)CC[C@@]56C[C@@]46C[C@H](O)[C@]23C)O1`, for which the fold change (FC) was 5 in experiment [3] and 1.5 to 5.2 in experiment [1].
With `CC(C)(O)[C@@H]1CC[C@](C)([C@H]2[C@@H](O)C[C@@]3(C)[C@@H]4C[C@H](O)[C@H]5C(C)(C)[C@@H](O)CC[C@@]56C[C@@]46CC[C@]23C)O1`, the figures for the fold change (FC) in experiment [1], in experiment [4] and in experiment [2] were 1.5 to 5.2, 5.2 and 1.5, respectively.
Turning to `CC(C)(O)[C@@H]1CC[C@](C)([C@H]2[C@@H](O)C[C@@]3(C)[C@@H]4C[C@H](O)[C@H]5C(C)(C)[C@@H](O)CC[C@]5(C)C4=C[C@H](O)[C@]23C)O1`, the values for the fold change (FC) in experiment [1] and in experiment [2] were 1.5 to 5.2 and 3.8, respectively.
